ChEMBL document CHEMBL1926518, “Synthesis of macrolones with central piperazine ring in the linker and its influence on antibacterial activity” (2011)
In brackets after ≈: the same amount, converted by molar mass.

Assays:
Format in all cases: functional
Staphylococcus aureus [1] = assay: Antibacterial activity against erythromycin-sensitive Staphylococcus aureus ATCC 13709 by broth microdilution technique
In short: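 MIC by broth microdilution per CLSI guidelines with doubling dilutions of compounds. Before testing, staphylococci were grown on Mueller–Hinton agar. Values reported in µg/mL.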

Streptococcus pneumoniae [2] = assay: Antibacterial activity against erythromycin-sensitive Streptococcus pneumoniae SP030 by broth microdilution technique
In short: (§1)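 Streptococcal MICs by CLSI broth microdilution with doubling dilutions, but with 5% horse serum in the medium in place of lysed blood. Before testing, strains were grown on Columbia agar with 5% sheep blood. Values reported in µg/mL.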

Streptococcus pyogenes [3] = assay: Antibacterial activity against erythromycin-sensitive Streptococcus pyogenes 3565 by broth microdilution technique; in short: as §1
Staphylococcus aureus [4] = assay: Antibacterial activity against inducible macrolide, licosamide and streptogramin-resistant Staphylococcus aureus 90256/97 by broth microdilution technique
In short: (§2)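 MICs were determined by CLSI broth microdilution, with double dilutions of compound. Staphylococci were grown on Mueller–Hinton agar before testing. Results are given in µg/mL.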

Streptococcus pneumoniae [5] = assay: Antibacterial activity against inducible macrolide-resistant, constitutive licosamide and streptogramin-resistant Streptococcus pneumoniae 134 GR-Micro by broth microdilution technique
In short: (§3)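 MICs were determined by CLSI broth microdilution, with double dilutions of compound. In the streptococcal medium, 5% horse serum replaced lysed blood. Streptococci were grown on Columbia agar with 5% sheep blood before testing. Results are given in µg/mL.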

Streptococcus pyogenes [6] = assay: Antibacterial activity against inducible macrolide, licosamide and streptogramin-resistant Streptococcus pyogenes Finland 11 by broth microdilution technique; in short: as §3
Staphylococcus aureus [7] = assay: Antibacterial activity against constitutive macrolide, licosamide and streptogramin-resistant Staphylococcus aureus PK2 by broth microdilution technique; in short: as §2
Streptococcus pneumoniae [8] = assay: Antibacterial activity against constitutive macrolide, licosamide and streptogramin-resistant Streptococcus pneumoniae 58 Spain by broth microdilution technique; in short: as §3
Streptococcus pyogenes [9] = assay: Antibacterial activity against constitutive macrolide, licosamide and streptogramin-resistant Streptococcus pyogenes 166 GR-Micro by broth microdilution technique; in short: as §3
Staphylococcus aureus [10] = assay: Antibacterial activity against efflux-mediated macrolide-resistant Staphylococcus aureus PK1 by broth microdilution technique; in short: as §2
Streptococcus pneumoniae [11] = assay: Antibacterial activity against efflux-mediated macrolide-resistant Streptococcus pneumoniae Ci137 by broth microdilution technique; in short: as §3
Streptococcus pyogenes [12] = assay: Antibacterial activity against efflux-mediated macrolide-resistant Streptococcus pyogenes 3 Finland by broth microdilution technique; in short: as §3
Haemophilus influenzae = assay: Antibacterial activity against Haemophilus influenzae ATCC 49247 by broth microdilution technique
In short: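 MIC by broth microdilution per CLSI guidelines with doubling dilutions of compounds. Before testing, organisms were grown on Mueller-Hinton chocolate agar. Values reported in µg/mL.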

Moraxella catarrhalis = assay: Antibacterial activity against Moraxella catarrhalis ATCC 23246 by broth microdilution technique
In short: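 MIC by broth microdilution per CLSI guidelines with doubling dilutions of compounds. Before testing, organisms were grown on Columbia agar with 5% sheep blood. Values reported in µg/mL.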

Row | Compound | MIC (Staphylococcus aureus [1]) [µg/mL] | MIC (Streptococcus pneumoniae [2]) [µg/mL] | MIC (Streptococcus pyogenes [3]) [µg/mL] | MIC (Staphylococcus aureus [4]) [µg/mL] | MIC (Streptococcus pneumoniae [5]) [µg/mL] | MIC (Streptococcus pyogenes [6]) [µg/mL] | MIC (Staphylococcus aureus [7]) [µg/mL] | MIC (Streptococcus pneumoniae [8]) [µg/mL] | MIC (Streptococcus pyogenes [9]) [µg/mL] | MIC (Staphylococcus aureus [10]) [µg/mL] | MIC (Streptococcus pneumoniae [11]) [µg/mL] | MIC (Streptococcus pyogenes [12]) [µg/mL] | MIC (Haemophilus influenzae) [µg/mL] | MIC (Moraxella catarrhalis) [µg/mL]
1 | CCOC(=O)c1cn(CC)c2ccc(C#CCN3CCNCC3)cc2c1=O | > 64 | > 64 | > 64 | > 64 | > 64 | > 64 | > 64 | > 64 | > 64 | > 64 | > 64 | > 64 | > 64 | > 64
2 | CC[C@H]1OC(=O)[C@H](C)[C@@H](O[C@H]2C[C@@](C)(OC)[C@@H](OCCCN3CCN(CCCc4ccc5c(c4)c(=O)c(C(=O)O)cn5CC)CC3)[C@H](C)O2)[C@H](C)[C@@H](O[C@@H]2O[C@H](C)C[C@H](N(C)C)[C@H]2O)[C@](C)(O)C[C@@H](C)CN(C)[C@H](C)[C@@H](O)[C@]1(C)O | 8 (≈ 7.06 µM) | ≤ 0.125 | 0.5 (≈ 0.442 µM) | > 64 | 32 (≈ 28.3 µM) | 4 (≈ 3.53 µM) | > 64 | 8 (≈ 7.06 µM) | > 64 | 32 (≈ 28.3 µM) | 0.25 (≈ 0.221 µM) | 8 (≈ 7.06 µM) | 32 (≈ 28.3 µM) | 
3 | CCOC(=O)c1cn(C2CC2)c2ccc(CCCN3CCN(CCC(=O)O[C@H]4[C@H](C)O[C@@H](O[C@H]5[C@H](C)[C@@H](O[C@@H]6O[C@H](C)C[C@H](N(C)C)[C@H]6O)[C@](C)(OC)C[C@@H](C)C(=O)[C@H](C)[C@@H](O)[C@](C)(O)[C@@H](CC)OC(=O)[C@@H]5C)C[C@@]4(C)OC)CC3)cc2c1=O | 4 (≈ 3.37 µM) | ≤ 0.125 | ≤ 0.125 | > 64 | 16 (≈ 13.5 µM) | 0.5 (≈ 0.422 µM) | > 64 | 4 (≈ 3.37 µM) | 16 (≈ 13.5 µM) | > 64 | ≤ 0.125 | ≤ 0.125 | > 64 | 4 (≈ 3.37 µM)
4 | CCOC(=O)c1cn(C2CC2)c2ccc(C#CCN3CCNCC3)cc2c1=O | > 64 | > 64 | > 64 | > 64 | > 64 | > 64 | > 64 | > 64 | > 64 | > 64 | > 64 | > 64 | > 64 | > 64
5 | CCOC(=O)c1cn(C2CC2)c2ccc(CCCN3CCN(CCC(=O)O[C@H]4[C@H](C)O[C@@H](O[C@H]5[C@H](C)[C@@H](O[C@@H]6O[C@H](C)C[C@H](N(C)C)[C@H]6O)[C@](C)(O)C[C@@H](C)CN(C)[C@H](C)[C@@H](OC)[C@](C)(O)[C@@H](CC)OC(=O)[C@@H]5C)C[C@@]4(C)OC)CC3)cc2c1=O | 4 (≈ 3.33 µM) | ≤ 0.125 | ≤ 0.125 | > 64 | > 64 | 0.25 (≈ 0.208 µM) | > 64 | 32 (≈ 26.7 µM) | 32 (≈ 26.7 µM) | > 64 | ≤ 0.125 | 1 (≈ 0.833 µM) | 16 (≈ 13.3 µM) | 
6 | CCOC(=O)c1cn(CC)c2ccc(C#CCN3CCN(C(=O)OC(C)(C)C)CC3)cc2c1=O | > 64 | > 64 | > 64 | > 64 | > 64 | > 64 | > 64 | > 64 | > 64 | > 64 | > 64 | > 64 | > 64 | > 64
7 | CC[C@H]1OC(=O)[C@H](C)[C@@H](O[C@H]2C[C@@](C)(OC)[C@@H](OCCCN3CCN(C/C=C/c4ccc5c(c4)c(=O)c(C(=O)O)cn5CC)CC3)[C@H](C)O2)[C@H](C)[C@@H](O[C@@H]2O[C@H](C)C[C@H](N(C)C)[C@H]2O)[C@](C)(O)C[C@@H](C)CN(C)[C@H](C)[C@@H](O)[C@]1(C)O | 2 (≈ 1.77 µM) | ≤ 0.125 | ≤ 0.125 | > 64 | > 64 | 1 (≈ 0.885 µM) | > 64 | 32 (≈ 28.3 µM) | 64 (≈ 56.6 µM) | 8 (≈ 7.08 µM) | 8 (≈ 7.08 µM) | 4 (≈ 3.54 µM) | 16 (≈ 14.2 µM) | 0.5 (≈ 0.442 µM)
